Test results: publication PMC9289880 (Journal of Medicinal Chemistry, 2022)
Like-named read-outs stand apart in the source and are kept apart here. *1 amine or outer side, *2 acyl side, *3 side chain or, on linkers, in order; H or OH if unused. Where a SMILES comes first, the peptide text is derived from it. Bridges are numbered along the chain shown (N, C = ends). [ ]: non-standard residue; d: D form. Pro(trans-3-OAllyl) = C=CCO[C@H]1CCN[C@@H]1C(=O)O; Pro(3R-Ph) = O=C(O)[C@H]1NCC[C@@H]1c1ccccc1; Bip = N[C@@H](Cc1ccc(-c2ccccc2)cc1)C(=O)O; Ala(cPent) = N[C@@H](CC1CCCC1)C(=O)O; d(αMeS) = C[C@@](N)(CO)C(=O)O; Ahp(2) = CCCCC[C@H](N)C(=O)O; CH2 = C([*:1])[*:2]

How the values were obtained:
pERK, AsPC-1 cells = test: AlphaScreen pERK assay in AsPC-1 cells; format: cell-based; conditions: for IC50: pERK
Method in brief: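 AsPC-1 cells grown in RPMI 1640 (GlutaMAX, HEPES) with 10% FBS and penicillin/streptomycin. Seeded at 15 000 cells/well and held overnight at 37 °C, 5% CO2, then switched to serum-free medium. Compound dose-response series added acoustically, then incubated 2 and 18 h. Cells washed with DPBS and lysed with protease inhibitors. pERK (615 nm) and total ERK (535 nm) read by AlphaScreen SureFire multiplex. pERK/total ERK ratio fitted to 4-parameter logistic.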

[1] = Cell homogenate stability assay; format: in vitro ADME; conditions: human, HeLa cell homogenate
Method in brief: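 HeLa cells suspended at 1 × 10^6 cells/mL, probe-sonicated on ice until homogeneous, then frozen at −20 °C until use. Peptides incubated with the homogenate (1 × 10^6 cells/mL equivalent). Loss of parent peptide over increasing time quantified by LC-MS/MS.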

KRAS^G12D = KRAS^G12D (Homo sapiens, UniProt P01116, G12D); test: SOS-catalyzed guanine nucleotide exchange; format: biochemical
KRAS^G12D, sequence (P01116 1-188 isoform P01116-2 G12D): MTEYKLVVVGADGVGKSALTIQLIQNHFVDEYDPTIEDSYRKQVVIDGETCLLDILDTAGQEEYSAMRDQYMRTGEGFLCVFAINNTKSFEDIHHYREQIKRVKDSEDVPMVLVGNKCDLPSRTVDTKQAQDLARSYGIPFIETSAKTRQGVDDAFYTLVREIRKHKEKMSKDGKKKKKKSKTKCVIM

HeLa cells = test: NanoClick cell permeability assay; format: in vitro ADME, Human
[2] = read-out: AlphaScreen (AsPC-1) 2 h IC50, AsPC-1, 2 h
[3] = read-out: AlphaScreen (AsPC-1) 18 h IC50, AsPC-1, 18 h

SMILES | IC50 (pERK, AsPC-1 cells; [2]) | IC50 (pERK, AsPC-1 cells; [3]) | IC50 (KRAS^G12D) | other results
CC[C@H](C)[C@@H]1NC(=O)[C@H](Cc2ccc(-c3ccccc3)cc2)NC(=O)[C@H](CC(C)C)NC(=O)[C@@H]2[C@@H](c3ccccc3)CCN2C(=O)[C@H](NC(=O)[C@H](CCCNC(=N)N)NC(=O)[C@H](CCCNC(=N)N)NC(C)=O)CSCSC[C@@H](C(=O)N[C@@H](CCCNC(=N)N)C(=O)N[C@@H](CCCNC(=N)N)C(N)=O)NC(=O)[C@H](C(C)C)NC(=O)[C@@H]2CCCN2C(=O)[C@H](CC(=O)O)NC(=O)[C@H](Cc2ccc(O)cc2)NC(=O)[C@H](CO)NC1=O [peptide 5-01, Ac-RR-cyclo(c(methylene)-Prot3Ph-L-Bip-ISYDPVC)-RR-NH2] (Ac-RR[dC][Pro(3R-Ph)]L[Bip]ISYDPVCRR-NH2; linker 3-13 via CH2) | 3.3 µM | 33 µM | < 0.001 µM | half-life at 1 µM [1]: > 6.2 h
CC(=O)N[C@@H](CCCNC(=N)N)C(=O)N[C@@H](CCCNC(=N)N)C(=O)N[C@H]1CSSC[C@@H](C(=O)N[C@@H](CCCNC(=N)N)C(=O)N[C@@H](CCCNC(=N)N)C(N)=O)NC(=O)[C@H](C(C)C)NC(=O)[C@@H]2CCCN2C(=O)[C@H](CC(=O)O)NC(=O)[C@H](Cc2ccc(O)cc2)NC(=O)[C@H](CO)NC(=O)[C@H](CC2CCCC2)NC(=O)[C@H](Cc2ccc(-c3ccccc3)cc2)NC(=O)[C@H](CC(C)C)NC(=O)[C@@H]2CCCN2C1=O [1-11, Ac-RR-cyclo(CPL-Bip-cPeA-SYDPVC)-RR-NH2] (Ac-RRCPL[Bip][Ala(cPent)]SYDPVCRR-NH2; disulfide 3-13) |  |  | > 11.1 µM | 
CC[C@H](C)[C@@H]1NC(=O)[C@H](Cc2ccc(O)cc2)NC(=O)[C@H](CC(C)C)NC(=O)[C@@H]2CCCN2C(=O)[C@H](NC(=O)[C@@H](CCCNC(=N)N)NC(=O)[C@@H](CCCNC(=N)N)NC(=O)[C@H](CCCCN=[N+]=[N-])NC(C)=O)CSCSC[C@@H](C(=O)N[C@H](CCCNC(=N)N)C(=O)N[C@H](CCCNC(=N)N)C(N)=O)NC(=O)[C@H](C(C)C)NC(=O)[C@@H]2CCCN2C(=O)[C@H](CC(=O)O)NC(=O)[C@H](Cc2ccc(O)cc2)NC(=O)[C@H](CO)NC1=O [peptide 10] |  |  |  | NanoClick permeability at 4 h, in words (HeLa cells): no permeability; NanoClick permeability at 18 h, in words (HeLa cells): very limited permeability
CC[C@@H](C)[C@H]1NC(=O)[C@H](Cc2ccc(-c3ccccc3)cc2)NC(=O)[C@H](CC(C)C)NC(=O)[C@@H]2[C@@H](c3ccccc3)CCN2C(=O)[C@H](NC(=O)[C@@H](CCCNC(=N)N)NC(=O)[C@@H](CCCNC(=N)N)NC(C)=O)CSCSC[C@@H](C(=O)N[C@H](CCCNC(=N)N)C(=O)N[C@H](CCCNC(=N)N)C(N)=O)NC(=O)[C@H](C(C)C)NC(=O)[C@@H]2CCCN2C(=O)[C@H](CC(=O)O)NC(=O)[C@H](Cc2ccc(O)cc2)NC(=O)[C@@](C)(CO)NC1=O [peptide 8, Ac-rr-cyclo(c(methylene)-Prot3Ph-L-Bip-i-aMeS-YDPVC)-rr-NH2] (Ac-[dR][dR][dC][Pro(3R-Ph)]L[Bip][dI][d(αMeS)]YDPVC[dR][dR]-NH2; linker 3-13 via CH2) |  |  |  | cellular (pERK) activity, in words (pERK, AsPC-1 cells; AsPC-1): no cellular activity; SOS GNE potency / binding, in words (KRAS^G12D): no response
C=CCO[C@H]1CCN2C(=O)[C@@H](NC(=O)[C@H](CCCNC(=N)N)NC(=O)[C@H](CCCNC(=N)N)NC(C)=O)CSSC[C@@H](C(=O)N[C@@H](CCCNC(=N)N)C(=O)N[C@@H](CCCNC(=N)N)C(N)=O)NC(=O)[C@H](C(C)C)NC(=O)[C@@H]3CCCN3C(=O)[C@H](CC(=O)O)NC(=O)[C@H](Cc3ccc(O)cc3)NC(=O)[C@H](CO)NC(=O)[C@H]([C@@H](C)CC)NC(=O)[C@H](Cc3ccc(-c4ccccc4)cc3)NC(=O)[C@H](CC(C)C)NC(=O)[C@H]12 [3-05, Ac-RR-cyclo(C-Prot3OAl-L-Bip-ISYDPVC)-RR-NH2] (Ac-RRC[Pro(trans-3-OAllyl)]L[Bip]ISYDPVCRR-NH2; disulfide 3-13) |  |  | 0.001 µM | fold improvement in SOS potency over reference peptide 1-09 (KRAS^G12D): 7 fold
CC[C@H](C)[C@@H]1NC(=O)[C@H](Cc2ccc(-c3ccccc3)cc2)NC(=O)[C@H](CC(C)C)NC(=O)[C@@H]2[C@@H](c3ccccc3)CCN2C(=O)[C@H](NC(=O)[C@H](CCCNC(=N)N)NC(=O)[C@H](CCCNC(=N)N)NC(=O)[C@H](CCCCN=[N+]=[N-])NC(C)=O)CSCSC[C@@H](C(=O)N[C@@H](CCCNC(=N)N)C(=O)N[C@@H](CCCNC(=N)N)C(N)=O)NC(=O)[C@H](C(C)C)NC(=O)[C@@H]2CCCN2C(=O)[C@H](CC(=O)O)NC(=O)[C@H](Cc2ccc(O)cc2)NC(=O)[C@H](CO)NC1=O [peptide 6, Ac-Lys(N3)-RR-cyclo(c(methylene)-Prot3Ph-L-Bip-ISYDPVC)-RR-NH2] | 2.7 µM | 19 µM | < 0.001 µM | fold improved cellular activity at 2 h versus 18 h (pERK, AsPC-1 cells; AsPC-1 pERK): 6 fold; half-life at 1 µM [1]: > 6.2 h; NanoClick permeability at 4 h, in words (HeLa cells): limited permeability; NanoClick permeability at 18 h, in words (HeLa cells): much-increased permeability; EC50 (HeLa cells; read-out: NanoClick (HeLa) 4 h EC50, 4 h): 7.32 µM; EC50 (HeLa cells; read-out: NanoClick (HeLa) 18 h EC50, 18 h): 0.199 µM; SOS GNE potency / binding, in words (KRAS^G12D): subnanomolar
C=CCO[C@H]1CCN2C(=O)[C@H](NC(=O)[C@H](CCCNC(=N)N)NC(=O)[C@H](CCCNC(=N)N)NC(C)=O)CSCSC[C@@H](C(=O)N[C@@H](CCCNC(=N)N)C(=O)N[C@@H](CCCNC(=N)N)C(N)=O)NC(=O)[C@H](C(C)C)NC(=O)[C@@H]3CCCN3C(=O)[C@H](CC(=O)O)NC(=O)[C@H](Cc3ccc(O)cc3)NC(=O)[C@H](CO)NC(=O)[C@H]([C@@H](C)CC)NC(=O)[C@H](Cc3ccc(-c4ccccc4)cc3)NC(=O)[C@H](CC(C)C)NC(=O)[C@H]12 [5-02, Ac-RR-cyclo(c(methylene)-Prot3OAl-L-Bip-ISYDPVC)-RR-NH2] (Ac-RR[dC][Pro(trans-3-OAllyl)]L[Bip]ISYDPVCRR-NH2; linker 3-13 via CH2) | 28 µM | > 50 µM | < 0.001 µM | 
CC[C@H](C)[C@@H]1NC(=O)[C@H](Cc2ccc(-c3ccccc3)cc2)NC(=O)[C@H](COC)NC(=O)[C@@H]2CCCN2C(=O)[C@@H](NC(=O)[C@H](CCCNC(=N)N)NC(=O)[C@H](CCCNC(=N)N)NC(C)=O)CSSC[C@@H](C(=O)N[C@@H](CCCNC(=N)N)C(=O)N[C@@H](CCCNC(=N)N)C(N)=O)NC(=O)[C@H](C(C)C)NC(=O)[C@@H]2CCCN2C(=O)[C@H](CC(=O)O)NC(=O)[C@H](Cc2ccc(O)cc2)NC(=O)[C@H](CO)NC1=O [3-02, Ac-RR-cyclo(CP-SerOMe-Bip-ISYDPVC)-RR-NH2] (Ac-RRCPS(Me)[Bip]ISYDPVCRR-NH2; disulfide 3-13) |  |  | 1.13 µM | 
CC[C@H](C)[C@@H]1NC(=O)[C@H](Cc2ccc(-c3ccccc3)cc2)NC(=O)[C@H](CC(C)C)NC(=O)[C@@H]2CCCN2C(=O)[C@@H](NC(=O)[C@H](CCCNC(=N)N)NC(=O)[C@H](CCCNC(=N)N)NC(C)=O)CSSC[C@@H](C(=O)N[C@@H](CCCNC(=N)N)C(=O)N[C@@H](CCCNC(=N)N)C(N)=O)NC(=O)[C@H](C(C)C)NC(=O)[C@@H]2CCCN2C(=O)[C@H](CC(=O)O)NC(=O)[C@H](Cc2ccc(O)cc2)NC(=O)[C@H](CO)NC1=O [peptide 1-09, Ac-RR-cyclo(CPL-Bip-ISYDPVC)-RR-NH2] (Ac-RRCPL[Bip]ISYDPVCRR-NH2; disulfide 3-13) |  |  |  | fold improvement in SOS potency over reference 2 (KRpep-2) (KRAS^G12D): 8 fold
CCCCC[C@@H]1NC(=O)[C@@H]2CCCN2C(=O)[C@H](CC(=O)O)NC(=O)[C@H](Cc2ccc(O)cc2)NC(=O)[C@H](CO)NC(=O)[C@H]([C@@H](C)CC)NC(=O)[C@H](Cc2ccc(-c3ccccc3)cc2)NC(=O)[C@H](CC(C)C)NC(=O)[C@@H]2[C@@H](c3ccccc3)CCN2C(=O)[C@H](NC(=O)[C@H](CCCNC(=N)N)NC(=O)[C@H](CCCNC(=N)N)NC(C)=O)CSCSC[C@@H](C(=O)N[C@@H](CCCNC(=N)N)C(=O)N[C@@H](CCCNC(=N)N)C(N)=O)NC1=O [5-03, Ac-RR-cyclo(c(methylene)-Prot3Ph-L-Bip-ISYDP-Ahp-C)-RR-NH2] (Ac-RR[dC][Pro(3R-Ph)]L[Bip]ISYDP[Ahp(2)]CRR-NH2; linker 3-13 via CH2) | 6.8 µM | 29 µM | < 0.001 µM | half-life at 1 µM [1]: > 6.2 h
C=CCO[C@H]1CCN2C(=O)[C@H](NC(=O)[C@H](CCCNC(=N)N)NC(=O)[C@H](CCCNC(=N)N)NC(C)=O)CSCSC[C@@H](C(=O)N[C@@H](CCCNC(=N)N)C(=O)N[C@@H](CCCNC(=N)N)C(N)=O)NC(=O)[C@H](CCCCC)NC(=O)[C@@H]3CCCN3C(=O)[C@H](CC(=O)O)NC(=O)[C@H](Cc3ccc(O)cc3)NC(=O)[C@H](CO)NC(=O)[C@H]([C@@H](C)CC)NC(=O)[C@H](Cc3ccc(-c4ccccc4)cc3)NC(=O)[C@H](CC(C)C)NC(=O)[C@H]12 [5-04, Ac-RR-cyclo(c(methylene)-Prot3OAl-L-Bip-ISYDP-Ahp-C)-RR-NH2] (Ac-RR[dC][Pro(trans-3-OAllyl)]L[Bip]ISYDP[Ahp(2)]CRR-NH2; linker 3-13 via CH2) |  | > 50 µM | < 0.001 µM | 
CC[C@H](C)[C@@H]1NC(=O)[C@H](Cc2ccc(-c3ccccc3)cc2)NC(=O)[C@H](CC(C)C)NC(=O)[C@@H]2[C@@H](c3ccccc3)CCN2C(=O)[C@@H](NC(=O)[C@H](CCCNC(=N)N)NC(=O)[C@H](CCCNC(=N)N)NC(C)=O)CSSC[C@@H](C(=O)N[C@@H](CCCNC(=N)N)C(=O)N[C@@H](CCCNC(=N)N)C(N)=O)NC(=O)[C@H](C(C)C)NC(=O)[C@@H]2CCCN2C(=O)[C@H](CC(=O)O)NC(=O)[C@H](Cc2ccc(O)cc2)NC(=O)[C@H](CO)NC1=O [peptide 3-09, Ac-RR-cyclo(C-Prot3Ph-L-Bip-ISYDPVC)-RR-NH2] (Ac-RRC[Pro(3R-Ph)]L[Bip]ISYDPVCRR-NH2; disulfide 3-13) |  |  |  | fold improvement in SOS potency over reference peptide 1-09 (KRAS^G12D): 7 fold
